# Test results published in ChEMBL document CHEMBL5058577, “EUbOPEN Chemogenomics Library 2 (Multiplex)” (2022).
# System: U2OS
# Assay: Multiplex assay against U2OS
# Type: toxicity, cell-based
# Conditions: human
# Procedure, shortened: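 With compound added, live cells were imaged on a CQ1 microscope at 37°C and 5% CO2; staining with Hoechst33342, BioTracker Green Microtubule Cytoskeleton Dye, MitoTracker Red and Annexin V Alexa Fluor 680 had been done at seeding. The CellPathfinder machine-learning gating scheme split cells into Hoechst high-intensity objects or normal cells, normal cells into healthy, pyknosed or fragmented nuclei, and pyknosed cells into mitotic or apoptotic. The tubulin, mitochondrial-mass and membrane-permeability phenotypes are per cents of healthy-nucleus cells.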
# [1] = 12 h, 1 µM, compound concentration 1 uM, replicate 1
# [2] = 12 h, 1 µM, compound concentration 1 uM, replicate 2
# [3] = 12 h, 10 µM, compound concentration 10 uM, replicate 1
# [4] = 12 h, 10 µM, compound concentration 10 uM, replicate 2
# [5] = 24 h, 1 µM, compound concentration 1 uM, replicate 1
# [6] = 24 h, 1 µM, compound concentration 1 uM, replicate 2
# [7] = 24 h, 10 µM, compound concentration 10 uM, replicate 1
# [8] = 24 h, 10 µM, compound concentration 10 uM, replicate 2
# [9] = 48 h, 1 µM, compound concentration 1 uM, replicate 1
# [10] = 48 h, 1 µM, compound concentration 1 uM, replicate 2
# [11] = 48 h, 10 µM, compound concentration 10 uM, replicate 1
# [12] = 48 h, 10 µM, compound concentration 10 uM, replicate 2
smiles,measurement,setting,value
CCC(=O)OCC(=O)[C@@]1(OC(=O)CC)[C@@H](C)C[C@H]2[C@@H]3CCC4=CC(=O)C=C[C@]4(C)[C@@]3(Cl)[C@@H](O)C[C@@]21C [BECLOMETHASONE DIPROPIONATE],Population Apoptotic (%),[1],84%
same,Population Fragmented Nuclei (%),[1],23%
same,Population Healthy Nuclei (%),[1],64%
same,Population Hoechst High Intensity Objects (%),[1],1%
same,Population Membrane Permeable-Phenotype (%),[1],11%
same,Population Mitochondria Different-Phenotype (%),[1],4%
same,Population Mitotic Cells (%),[1],15%
same,Population Normal (%),[1],98%
same,Population Pyknosed Nuclei (%),[1],12%
same,Population Tubulin-Different-Phenotype (%),[1],6%
same,Total Cell Count,[1],160
same,Population Apoptotic (%),[2],71%
same,Population Fragmented Nuclei (%),[2],18%
same,Population Healthy Nuclei (%),[2],75%
same,Population Hoechst High Intensity Objects (%),[2],0%
same,Population Membrane Permeable-Phenotype (%),[2],13%
same,Population Mitochondria Different-Phenotype (%),[2],8%
same,Population Mitotic Cells (%),[2],28%
same,Population Normal (%),[2],99%
same,Population Pyknosed Nuclei (%),[2],6%
same,Population Tubulin-Different-Phenotype (%),[2],4%
same,Total Cell Count,[2],111
same,Population Apoptotic (%),[3],65%
same,Population Fragmented Nuclei (%),[3],42%
same,Population Healthy Nuclei (%),[3],40%
same,Population Hoechst High Intensity Objects (%),[3],4%
same,Population Membrane Permeable-Phenotype (%),[3],67%
same,Population Mitochondria Different-Phenotype (%),[3],73%
same,Population Mitotic Cells (%),[3],34%
same,Population Normal (%),[3],95%
same,Population Pyknosed Nuclei (%),[3],17%
same,Population Tubulin-Different-Phenotype (%),[3],80%
same,Total Cell Count,[3],176
same,Population Apoptotic (%),[4],68%
same,Population Fragmented Nuclei (%),[4],12%
same,Population Healthy Nuclei (%),[4],69%
same,Population Membrane Permeable-Phenotype (%),[4],48%
same,Population Mitochondria Different-Phenotype (%),[4],97%
same,Population Mitotic Cells (%),[4],31%
same,Population Pyknosed Nuclei (%),[4],18%
same,Population Tubulin-Different-Phenotype (%),[4],97%
same,Total Cell Count,[4],109
same,Population Apoptotic (%),[5],78%
same,Population Fragmented Nuclei (%),[5],21%
same,Population Healthy Nuclei (%),[5],67%
same,Population Hoechst High Intensity Objects (%),[5],2%
same,Population Membrane Permeable-Phenotype (%),[5],2%
same,Population Mitochondria Different-Phenotype (%),[5],4%
same,Population Mitotic Cells (%),[5],21%
same,Population Normal (%),[5],97%
same,Population Pyknosed Nuclei (%),[5],10%
same,Population Tubulin-Different-Phenotype (%),[5],1%
same,Total Cell Count,[5],217
same,Population Apoptotic (%),[6],87%
same,Population Fragmented Nuclei (%),[6],15%
same,Population Healthy Nuclei (%),[6],71%
same,Population Hoechst High Intensity Objects (%),[6],0%
same,Population Membrane Permeable-Phenotype (%),[6],6%
same,Population Mitochondria Different-Phenotype (%),[6],5%
same,Population Mitotic Cells (%),[6],12%
same,Population Normal (%),[6],99%
same,Population Pyknosed Nuclei (%),[6],13%
same,Population Tubulin-Different-Phenotype (%),[6],3%
same,Total Cell Count,[6],123
same,Population Apoptotic (%),[7],74%
same,Population Fragmented Nuclei (%),[7],35%
same,Population Healthy Nuclei (%),[7],45%
same,Population Hoechst High Intensity Objects (%),[7],3%
same,Population Membrane Permeable-Phenotype (%),[7],40%
same,Population Mitochondria Different-Phenotype (%),[7],72%
same,Population Mitotic Cells (%),[7],25%
same,Population Normal (%),[7],96%
same,Population Pyknosed Nuclei (%),[7],18%
same,Population Tubulin-Different-Phenotype (%),[7],66%
same,Total Cell Count,[7],174
same,Population Apoptotic (%),[8],64%
same,Population Fragmented Nuclei (%),[8],12%
same,Population Healthy Nuclei (%),[8],69%
same,Population Hoechst High Intensity Objects (%),[8],9%
same,Population Membrane Permeable-Phenotype (%),[8],43%
same,Population Mitochondria Different-Phenotype (%),[8],86%
same,Population Mitotic Cells (%),[8],35%
same,Population Normal (%),[8],90%
same,Population Pyknosed Nuclei (%),[8],17%
same,Population Tubulin-Different-Phenotype (%),[8],76%
same,Total Cell Count,[8],106
same,Population Apoptotic (%),[9],91%
same,Population Fragmented Nuclei (%),[9],22%
same,Population Healthy Nuclei (%),[9],68%
same,Population Hoechst High Intensity Objects (%),[9],2%
same,Population Membrane Permeable-Phenotype (%),[9],5%
same,Population Mitochondria Different-Phenotype (%),[9],2%
same,Population Mitotic Cells (%),[9],8%
same,Population Normal (%),[9],97%
same,Population Pyknosed Nuclei (%),[9],9%
same,Population Tubulin-Different-Phenotype (%),[9],2%
same,Total Cell Count,[9],268
same,Population Apoptotic (%),[10],85%
same,Population Fragmented Nuclei (%),[10],10%
same,Population Healthy Nuclei (%),[10],75%
same,Population Membrane Permeable-Phenotype (%),[10],8%
same,Population Mitochondria Different-Phenotype (%),[10],5%
same,Population Mitotic Cells (%),[10],14%
same,Population Pyknosed Nuclei (%),[10],14%
same,Population Tubulin-Different-Phenotype (%),[10],3%
same,Total Cell Count,[10],152
same,Population Apoptotic (%),[11],80%
same,Population Fragmented Nuclei (%),[11],36%
same,Population Healthy Nuclei (%),[11],47%
same,Population Hoechst High Intensity Objects (%),[11],4%
same,Population Membrane Permeable-Phenotype (%),[11],20%
same,Population Mitochondria Different-Phenotype (%),[11],26%
same,Population Mitotic Cells (%),[11],20%
same,Population Normal (%),[11],95%
same,Population Pyknosed Nuclei (%),[11],15%
same,Population Tubulin-Different-Phenotype (%),[11],14%
same,Total Cell Count,[11],199
same,Population Apoptotic (%),[12],70%
same,Population Fragmented Nuclei (%),[12],21%
same,Population Healthy Nuclei (%),[12],65%
same,Population Hoechst High Intensity Objects (%),[12],6%
same,Population Membrane Permeable-Phenotype (%),[12],16%
same,Population Mitochondria Different-Phenotype (%),[12],36%
same,Population Mitotic Cells (%),[12],29%
same,Population Normal (%),[12],93%
same,Population Pyknosed Nuclei (%),[12],13%
same,Population Tubulin-Different-Phenotype (%),[12],10%
same,Total Cell Count,[12],131
